Source: PubChem BioAssay (The Scripps Research Institute Molecular Screening Center)
GalR3 antag = blocks the human galanin receptor 3 | hit rate 0.44% among 360,000 | O60755 | HEK293 GalR3-CNG cAMP membrane potential fluorescence; galR3 body fused to GalR1 C-terminus | inhibition, % at 3 µM;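 active = inhibition above the screen-wide average plus 3 SD, cut at about 13% in these data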;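 also: forskolin and galanin both at EC90 stimulate the cells; cAMP rise reported by CNG channel membrane potential dye signal; 0% = forskolin plus galanin with DMSO and 100% = forskolin alone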
Target sequence (O60755 1-299 limits assumed): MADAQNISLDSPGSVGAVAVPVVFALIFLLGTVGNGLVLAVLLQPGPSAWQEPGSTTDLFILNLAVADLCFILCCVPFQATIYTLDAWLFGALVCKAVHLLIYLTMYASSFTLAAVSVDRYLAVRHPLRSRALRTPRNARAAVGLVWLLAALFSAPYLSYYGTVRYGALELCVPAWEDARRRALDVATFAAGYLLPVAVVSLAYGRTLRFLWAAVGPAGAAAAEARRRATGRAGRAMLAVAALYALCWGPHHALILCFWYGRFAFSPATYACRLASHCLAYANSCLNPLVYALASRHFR
OX1R antag-1 = OX1R (human) antagonism | AID 485270 | inhibition, % at 6.6 µM | hit rate 1.8% among 330,000 | OX1R-expressing cells, FRET antagonist read-out | O43613; in the data active = inhibition mostly above about 38%, no sharp cut-off; inactive = mostly below about 40%;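 also: 0% = agonist challenge alone and 100% = reference antagonist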
OX1R antag-2 = blocks the human orexin 1 receptor | O43613 | CHO/OX1R cells, Fluo-8 calcium fluorescence, orexin A | inhibition, % at 5 µM | hit rate 0.43% among 330,000;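 active = inhibition above its plate's threshold, mean inhibition of all tested compounds on the plate plus 3 SD, cut at about 37% in these data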;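 also: 0% = orexin A challenge wells and 100% = SB-334867-A antagonist wells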
CHO parental Ca = counter-screen: ATP calcium response change in parental CHO cells; hit rate 0.63% among 330,000; inhibition, % at 5.6 µM; parental CHO-K1, ATP-induced calcium, Fluo-8 fluorescence;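 active = inhibition above that plate's mean sample inhibition plus 3 SD, cut at about 26% in these data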;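 also: 0% = ATP-challenged DMSO wells and 100% = DMSO wells without ATP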
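Assay system: parental CHO cells; Read-out basis: percent inhibition of ATP-evoked calcium rise, normalized to controls; Benchmarks: ATP and no-ATP DMSO wells; Compound dosing: single nominal dose of 5.6 µM per compound; Signal: Fluo-8 calcium dye fluorescence; Also added: ATP as calcium-mobilizing challenge; Repeats: singlicate.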
GPR7 antagonist = human neuropeptides B/W receptor 1 antagonism | hit rate 1.1% among 290,000 | inhibition, % at 4.4 µM | P48145 | GPR7-expressing cells, fluorescence antagonist assay; in the data active = inhibition above about 16%, passing the limit was not always enough;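 also: cells stimulated with the agonist NPW; 0% = agonist with vehicle and 100% = vehicle without agonist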
Target sequence (P48145 whole entry, looked up): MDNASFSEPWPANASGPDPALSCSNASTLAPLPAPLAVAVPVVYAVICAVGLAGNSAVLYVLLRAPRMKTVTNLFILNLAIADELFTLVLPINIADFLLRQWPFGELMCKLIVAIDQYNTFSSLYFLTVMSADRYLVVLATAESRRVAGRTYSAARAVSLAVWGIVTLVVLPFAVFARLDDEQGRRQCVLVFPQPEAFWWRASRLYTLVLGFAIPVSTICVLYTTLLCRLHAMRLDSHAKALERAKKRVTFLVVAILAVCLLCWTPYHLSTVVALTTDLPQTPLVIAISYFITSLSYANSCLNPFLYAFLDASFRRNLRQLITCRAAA
Active calls of the source: *; . = no result shown. Shown are actives, neighbours in structure and some others; about 3.1% of the full set was active somewhere.

SMILES | GalR3 antag | OX1R antag-1 | OX1R antag-2 | CHO parental Ca | GPR7 antagonist
CCCSc1ccc([C@@H]2[C@H]3C(=O)N(CC)C(=O)[C@H]3[C@]3(C(=O)OC)CCCCN23)cc1 | -2 | 29 | -52 | -34 | .
O=C(NNC(=O)C1CCCC1)c1cc([N+](=O)[O-])cc([N+](=O)[O-])c1 | -8 | 38* | -3 | -3 | .
O=[N+]([O-])c1ccc(S(=O)(=O)NCC2CC3CCC2C3)cc1 (stereo not given) | -11 | -2 | -40 | -9 | 15
O=C1OCCN1CC(=O)N1CCc2c([nH]c3ccccc23)C1c1ccccn1 (stereo not given) | -6 | -3 | -14 | -14 | -16
O=C(C[n+]1ccc(/C=N/O)cc1)N(Cc1ccccc1)Cc1ccccc1 | -5 | 53* | 0 | -3 | -7
COc1ccc(S(=O)(=O)N2CCSC2C)cc1C (stereo not given) | -9 | . | . | . | 2
NS(=O)(=O)c1ccc(NN=C2CCCCC2)c([N+](=O)[O-])c1 | -5 | 73* | 7 | 17 | -7
CC(=O)c1ccc(NC(=S)NCc2ccc(Cl)cc2Cl)cc1 | 0 | 30 | 40* | 40* | 8
c1ccc(CN(Cc2cccs2)C(c2cccs2)c2nnnn2C2CCCC2)cc1 (stereo not given) | -7 | 9 | -26 | 34* | -14
CC1C=CCC2C(=O)N(c3ccc(OC(=O)c4cccs4)cc3)C(=O)C12 (stereo not given) | 0 | 10 | -7 | 10 | 5
Cc1cc(C)cc(NC(=S)N2CCN(S(=O)(=O)c3ccccc3)CC2)c1 | -3 | . | . | . | -6
Nc1nc2n(n1)C(c1ccc(F)cc1)CC(c1ccc(F)cc1)N2 (stereo not given) | -4 | 8 | -9 | -4 | -4
CSCCC(NC(=O)c1ccc([N+](=O)[O-])cc1Cl)C(=O)OC(C)C(=O)NCc1ccco1 (stereo not given) | -2 | 49* | -23 | -16 | .
CCOC(=O)C1=C(C)NC(C)=C(C(=O)OCC)C1C(=O)OCC(=O)NCc1ccccc1OC | 3 | 45* | 11 | -17 | .
O=C(N/N=C/c1ccc([N+](=O)[O-])cc1)c1cc(C2CC2)[nH]n1 | 5 | 68* | -11 | -2 | -9
O=C(Nc1ccc(S(=O)(=O)N2CCCCC2)cc1)c1ccccc1Cl | -4 | 21 | -4 | -3 | 19
Cc1ccc(C(=O)Sc2cccccc2=O)cc1 | -10 | 8 | 53* | 54* | 24
CC(C)c1ccc(CN2CC(C(=O)Nc3ccccc3)CC2=O)cc1 (stereo not given) | 2 | 4 | 6 | -6 | 17*
Cc1sc2nc(SC3CCOC3=O)n(Cc3ccccc3)c(=O)c2c1C (stereo not given) | -4 | 9 | -38 | -14 | -8
CC(=O)c1cccc(NC(=O)N2CCC(c3ccc(C)cc3)C2)c1 (stereo not given) | -2 | 16 | -34 | 9 | -14
CC(=O)n1cc(N(C(=O)CCl)c2ccc([N+](=O)[O-])cc2)c2ccccc21 | -4 | 20 | 6 | -15 | 21*
CC(NCCC1(C(C)C)CCOC(C)(C)C1)c1cccs1 (stereo not given) | -2 | 7 | -33 | -21 | -3
Cc1nnc(Sc2cc(NCCO)c([N+](=O)[O-])c3nonc23)s1 | 7 | . | . | . | -1
CSCCC(NC(=O)c1cc(S(=O)(=O)N2CCOCC2)ccc1F)c1nc2ccccc2[nH]1 (stereo not given) | -4 | 3 | -2 | -9 | .
CC1Cc2ccccc2N1C(=O)CN(C)S(=O)(=O)c1cccc2cccnc12 (stereo not given) | -2 | 56* | -3 | 2 | -8
SMILES | GalR3 antag | OX1R antag-1 | OX1R antag-2 | CHO parental Ca | GPR7 antagonist
CN(C)c1ccc([C@@H]2[C@@H]([N+](=O)[O-])[C@H]3C=Cc4ccccc4N3[C@H]2C(=O)c2ccc(Cl)cc2)cc1 | -5 | 28 | 1 | 3 | 2
CC1COC(=O)C(NNc2ccc(Cl)c(Cl)c2)=N1 (stereo not given) | -2 | 1 | 1 | 6 | 19*
O=C(Nc1nc2ccccc2s1)C1CCCN1S(=O)(=O)c1ccc(Cl)cc1 (stereo not given) | -4 | 54* | 0 | -25 | -12
O=C1c2cccc(O)c2C(=O)c2c(O)cc(CO)cc21 | . | 48* | 10 | -1 | .
Cc1ccc(NC(=O)Nc2cnccn2)cc1 | -6 | 29 | -7 | -7 | -2
COc1ccc(C)c(NC(=O)NCCc2cnc[nH]2)c1 | -8 | -10 | -34 | 0 | -6
COc1ccc(-n2c(-c3ccccc3)c[n+]3c2CCC3)cc1 | -5 | 17 | 9 | -1 | -4
COc1cccc(NC(=O)C2CCC(CNS(=O)(=O)c3cccc4cccnc34)CC2)c1 (stereo not given) | -6 | 2 | -12 | -20 | -7
O=C(Nc1ccc(Cl)cc1)Nc1nc(-c2ccccc2)cs1 | -2 | 2 | 13 | 5 | -12
O=Nc1c(O)n(Cc2ccc(Cl)cc2Cl)c2ccccc12 | 0 | 16 | 24 | 87* | -2
O=C1NC(=O)/C(=C/c2cccc3ccccc23)S1 | -7 | 30* | -23 | -3 | -9
CCOc1ccc(OCc2ccc(C(=O)NN=Cc3ccc[nH]3)cc2)cc1 | 56* | 18 | -8 | -2 | .
Cc1ccccc1-c1cc2nc(NCc3ccc4occc4c3)n(C)c(=O)c2s1 | -4 | . | . | . | .
CN(C)CCCNc1cc(O)c2ncccc2c1 | -6 | 45* | -1 | -11 | .
CCOC(=O)c1ccc(NC(=O)c2cc3c(s2)CCC3)cc1 | 0 | 70* | -5 | -7 | -8
COc1ccc(COC(=O)CCNC(=O)c2ccc(Cl)cc2)cc1 | -5 | 53* | -11 | -9 | .
CCn1c(=O)c(=O)[nH]c2cc(C(=O)NC3CC3)ccc21 | -11 | 18 | 5 | -3 | -9
CCN(C(=O)CSc1nnc(-c2ccc(OC)cc2)n1C(C)C)C1CCS(=O)(=O)C1 (stereo not given) | 3 | 12 | -8 | -12 | .
Cc1ccc(S(=O)(=O)N(CC(=O)N2CCCCC2)c2cccc(C)c2)cc1 | -1 | 42 | -21 | -23 | -6
O=C(NCCNc1ccc([N+](=O)[O-])cc1C(F)(F)F)c1ccccc1F | 0 | 42 | 27 | 42* | -1
Cc1cc(C(=O)N/N=C/c2c(C)[nH]c3ccccc23)n[nH]1 | 5 | 11 | -4 | -8 | -8
O=C(CCC(=O)N1CCOc2ccc(Cl)cc21)NCCCN1CCN(c2ccccc2F)CC1 | . | 21 | -23 | -16 | 4
CC(=O)/C=C1\N(C)c2ccc(C)cc2C1(C)C | 0 | 22 | 6 | 38* | -7
COc1ccc(/C=C2/SC(=S)N(CCCC(=O)Nc3ccc(O)cc3)C2=O)cc1OC | -2 | 54* | -11 | -1 | -25
CSCCC(NS(=O)(=O)c1ccc(Cl)cc1)C(=O)OCC(=O)N(C(C)C)C(C)C (stereo not given) | -3 | 25 | -20 | -14 | 0
CCC1Sc2ccc(S(=O)(=O)Nc3ccc(OC)c(OC)c3)cc2NC1=O (stereo not given) | -9 | 24 | 46* | 45* | 10
CNC(=O)c1ccc(N(Cc2ccccc2C)S(C)(=O)=O)cc1 | 0 | 9 | -2 | -5 | -8
COc1cc(/C=C2/SC(=O)NC2=O)ccc1OCc1ccccc1 | -4 | 54* | -19 | -7 | 3
CN(C)c1ccc(/C=C/c2nc3ccccc3c(=O)n2CCO)cc1 | -5 | 52* | 3 | 7 | 1
